ChEMBL document CHEMBL1125337, “Synthesis and antibacterial activity of a series of basic amides of teicoplanin and deglucoteicoplanin with polyamines” (J Med Chem, 1992)
Values after ≈ are worked out from the molar mass of the structure shown.

Columns and labels:
Streptococcus pyogenes [1] = experiment: Minimum inhibitory concentration against Streptococcus pyogenes L 49; format: functional
Summary of the method: (§1)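 MIC (µg/mL) by microbroth dilution in Todd-Hewitt broth, final inoculum 10^4 cfu/mL, incubated 24 h at 37 °C in air.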

[2] = test system: Staphylococcus haemolyticus; experiment: Minimum inhibitory concentration against Staphylococcus haemolyticus L 602; format: functional
Summary of the method: (§2)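 MIC (µg/mL) by microbroth dilution in Iso-Sensitest broth; final inoculum 10^4 cfu/mL; 24 h at 37 °C in air.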

Staphylococcus aureus = experiment: Minimum inhibitory concentration against Staphylococcus aureus L 165; format: functional; summary of the method: as §2
[3] = test system: Staphylococcus epidermidis; experiment: Minimum inhibitory concentration against Staphylococcus epidermidis ATCC 12228; format: functional; summary of the method: as §2
Streptococcus pneumoniae = experiment: Minimum inhibitory concentration against Streptococcus pneumoniae L 44; format: functional; summary of the method: as §1
[4] = Association constant to Ac2-L-Lys-D-Ala-D-Ala determined at pH 9; Value ranges from (9.5E4-3.5E5)
Enterococcus faecalis = experiment: Minimum inhibitory concentration against Enterococcus faecalis ATCC 7080; format: functional
Summary of the method: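 Microbroth dilution MIC (µg/mL), final inoculum 10^4 cfu/mL, incubated 24 h at 37 °C in air.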

Streptococcus pyogenes [5] = experiment: Efficacy of compound administered perorally against Streptococcus pyogenes L 49 Septicemia in mouse; format: functional; details: po
Summary of the method: (§3)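 Mice were infected intraperitoneally with about 10^5 Strep. pyogenes L 49 cells, about 100 times the 50% lethal dose. Groups of 5–8 mice were treated once right after challenge, by the route stated in the line. ED50 (mg/kg) was derived from percentage survival at each dose on day 7 (Spearman-Kärber).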

Streptococcus pyogenes [6] = experiment: Efficacy of compound administered subcutaneously against Streptococcus pyogenes L 49 Septicemia in mouse; format: functional; details: sc; summary of the method: as §3
Pseudomonas aeruginosa = experiment: Minimum inhibitory concentration against Pseudomonas aeruginosa ATCC 10145; format: functional; summary of the method: as §2
Escherichia coli = experiment: Minimum inhibitory concentration against Escherichia coli L 47; format: functional; summary of the method: as §2
Proteus vulgaris = experiment: Minimum inhibitory concentration against Proteus vulgaris ATCC 881; format: functional; summary of the method: as §2

Structure (SMILES) | MIC (Streptococcus pyogenes [1]) [µg/mL] | MIC [2] [µg/mL] | MIC (Staphylococcus aureus) [µg/mL] | MIC [3] [µg/mL] | MIC (Streptococcus pneumoniae) [µg/mL] | Ka [4] [M⁻¹] | MIC (Enterococcus faecalis) [µg/mL] | ED50 (Streptococcus pyogenes [5]) [mg/kg] | ED50 (Streptococcus pyogenes [6]) [mg/kg] | MIC (Pseudomonas aeruginosa) [µg/mL] | MIC (Escherichia coli) [µg/mL] | MIC (Proteus vulgaris) [µg/mL]
CC(=O)N[C@@H]1[C@H](O[C@@H]2c3ccc(c(Cl)c3)Oc3cc4cc(c3O[C@@H]3O[C@@H](CO)[C@@H](O)[C@H](O)[C@@H]3NC(=O)CCCCCCC(C)C)Oc3ccc(cc3Cl)C[C@H]3NC(=O)[C@H](N)c5ccc(O)c(c5)Oc5cc(O)cc(c5)[C@H](NC3=O)C(=O)N[C@H]4C(=O)N[C@H]3C(=O)N[C@@H]2C(=O)N[C@H](C(=O)NCCCN(CCCN)CCCN)c2cc(O)cc(O[C@H]4O[C@H](CO)[C@@H](O)[C@@H](O)[C@@H]4O)c2-c2cc3ccc2O)O[C@@H](CO)[C@@H](O)[C@@H]1O | 0.063 (≈ 0.0307 µM) | 2 (≈ 0.976 µM) | 0.125 (≈ 0.061 µM) | 0.125 (≈ 0.061 µM) | 0.063 (≈ 0.0307 µM) | 350000 | 0.125 (≈ 0.061 µM) | – | – | – | – | –
CC(=O)N[C@@H]1[C@H](O[C@@H]2c3ccc(c(Cl)c3)Oc3cc4cc(c3O[C@@H]3O[C@@H](CO)[C@@H](O)[C@H](O)[C@@H]3NC(=O)CCCCCCC(C)C)Oc3ccc(cc3Cl)C[C@H]3NC(=O)[C@H](N)c5ccc(O)c(c5)Oc5cc(O)cc(c5)[C@H](NC3=O)C(=O)N[C@H]4C(=O)N[C@H]3C(=O)N[C@@H]2C(=O)N[C@H](C(=O)NCCCNCCCCNCCCN)c2cc(O)cc(O[C@H]4O[C@H](CO)[C@@H](O)[C@@H](O)[C@@H]4O)c2-c2cc3ccc2O)O[C@@H](CO)[C@@H](O)[C@@H]1O | 0.063 (≈ 0.0305 µM) | 0.125 (≈ 0.0606 µM) | 0.125 (≈ 0.0606 µM) | 0.063 (≈ 0.0305 µM) | 0.125 (≈ 0.0606 µM) | 350000 | 0.125 (≈ 0.0606 µM) | 81 | 0.03 | – | – | –
CC(=O)N[C@@H]1[C@H](O[C@@H]2c3ccc(c(Cl)c3)Oc3cc4cc(c3O[C@@H]3O[C@@H](CO)[C@@H](O)[C@H](O)[C@@H]3NC(=O)CCCCCCC(C)C)Oc3ccc(cc3Cl)C[C@H]3NC(=O)[C@H](N)c5ccc(O)c(c5)Oc5cc(O)cc(c5)[C@H](NC3=O)C(=O)N[C@H]4C(=O)N[C@H]3C(=O)N[C@@H]2C(=O)N[C@H](C(=O)NCCNCCCNCCN)c2cc(O)cc(O[C@H]4O[C@H](CO)[C@@H](O)[C@@H](O)[C@@H]4O)c2-c2cc3ccc2O)O[C@@H](CO)[C@@H](O)[C@@H]1O | 0.063 (≈ 0.0312 µM) | 0.125 (≈ 0.0618 µM) | 0.125 (≈ 0.0618 µM) | 0.063 (≈ 0.0312 µM) | 0.125 (≈ 0.0618 µM) | 350000 | 0.125 (≈ 0.0618 µM) | – | – | – | – | –
N[C@H]1C(=O)N[C@@H]2Cc3ccc(c(Cl)c3)Oc3cc4cc(c3O)Oc3ccc(cc3Cl)[C@@H](O)[C@@H]3NC(=O)[C@H](NC(=O)[C@@H]4NC(=O)[C@@H](NC2=O)c2cc(O)cc(c2)Oc2cc1ccc2O)c1ccc(O)c(c1)-c1c(O)cc(O)cc1[C@@H](C(=O)N1CCNCCNCCNCCNCCNCC1)NC3=O | 0.25 (≈ 0.174 µM) | 1 (≈ 0.695 µM) | 0.125 (≈ 0.0868 µM) | 0.125 (≈ 0.0868 µM) | 0.25 (≈ 0.174 µM) | – | 0.5 (≈ 0.347 µM) | – | – | > 128 | > 128 | > 128
CCN(CC)CCN(CCCN)CCCNC(=O)[C@H]1NC(=O)[C@H]2NC(=O)[C@H](NC(=O)[C@@H]3NC(=O)[C@H]4NC(=O)[C@@H](Cc5ccc(c(Cl)c5)Oc5cc3cc(c5O)Oc3ccc(cc3Cl)[C@H]2O)NC(=O)[C@H](N)c2ccc(O)c(c2)Oc2cc(O)cc4c2)c2ccc(O)c(c2)-c2c(O)cc(O)cc21 | 0.125 (≈ 0.0886 µM) | 0.125 (≈ 0.0886 µM) | 0.125 (≈ 0.0886 µM) | 0.032 (≈ 0.0227 µM) | 0.125 (≈ 0.0886 µM) | – | 0.125 (≈ 0.0886 µM) | – | – | 128 (≈ 90.7 µM) | 32 (≈ 22.7 µM) | > 128
N[C@H]1C(=O)N[C@@H]2Cc3ccc(c(Cl)c3)Oc3cc4cc(c3O)Oc3ccc(cc3Cl)[C@@H](O)[C@@H]3NC(=O)[C@H](NC(=O)[C@@H]4NC(=O)[C@@H](NC2=O)c2cc(O)cc(c2)Oc2cc1ccc2O)c1ccc(O)c(c1)-c1c(O)cc(O)cc1[C@@H](C(=O)NCCN1CCCCNCCCC1)NC3=O | 0.063 (≈ 0.0461 µM) | 0.125 (≈ 0.0915 µM) | 0.125 (≈ 0.0915 µM) | 0.063 (≈ 0.0461 µM) | 0.125 (≈ 0.0915 µM) | – | 0.125 (≈ 0.0915 µM) | – | – | 64 (≈ 46.8 µM) | 8 (≈ 5.86 µM) | 64 (≈ 46.8 µM)
CC(=O)N[C@@H]1[C@H](O[C@@H]2c3ccc(c(Cl)c3)Oc3cc4cc(c3O[C@@H]3O[C@@H](CO)[C@@H](O)[C@H](O)[C@@H]3NC(=O)CCCCCCC(C)C)Oc3ccc(cc3Cl)C[C@H]3NC(=O)[C@H](N)c5ccc(O)c(c5)Oc5cc(O)cc(c5)[C@H](NC3=O)C(=O)N[C@H]4C(=O)N[C@H]3C(=O)N[C@@H]2C(=O)N[C@H](C(=O)NCCCNCCCN)c2cc(O)cc(O[C@H]4O[C@H](CO)[C@@H](O)[C@@H](O)[C@@H]4O)c2-c2cc3ccc2O)O[C@@H](CO)[C@@H](O)[C@@H]1O | 0.125 (≈ 0.0627 µM) | 2 (≈ 1 µM) | 1 (≈ 0.502 µM) | 0.25 (≈ 0.125 µM) | 0.125 (≈ 0.0627 µM) | 350000 | 0.5 (≈ 0.251 µM) | – | – | – | – | –
NCCCN1CCCCN(CCCNC(=O)[C@H]2NC(=O)[C@H]3NC(=O)[C@H](NC(=O)[C@@H]4NC(=O)[C@H]5NC(=O)[C@@H](Cc6ccc(c(Cl)c6)Oc6cc4cc(c6O)Oc4ccc(cc4Cl)[C@H]3O)NC(=O)[C@H](N)c3ccc(O)c(c3)Oc3cc(O)cc5c3)c3ccc(O)c(c3)-c3c(O)cc(O)cc32)CCCC1 | 0.063 (≈ 0.0438 µM) | 0.125 (≈ 0.087 µM) | 0.063 (≈ 0.0438 µM) | 0.063 (≈ 0.0438 µM) | 0.125 (≈ 0.087 µM) | – | 0.125 (≈ 0.087 µM) | – | – | 16 (≈ 11.1 µM) | 4 (≈ 2.78 µM) | 128 (≈ 89.1 µM)
CC(=O)N[C@@H]1[C@H](O[C@@H]2c3ccc(c(Cl)c3)Oc3cc4cc(c3O[C@@H]3O[C@@H](CO)[C@@H](O)[C@H](O)[C@@H]3NC(=O)CCCCCCC(C)C)Oc3ccc(cc3Cl)C[C@H]3NC(=O)[C@H](N)c5ccc(O)c(c5)Oc5cc(O)cc(c5)[C@H](NC3=O)C(=O)N[C@H]4C(=O)N[C@H]3C(=O)N[C@@H]2C(=O)N[C@H](C(=O)NCCCNCCNCCCN)c2cc(O)cc(O[C@H]4O[C@H](CO)[C@@H](O)[C@@H](O)[C@@H]4O)c2-c2cc3ccc2O)O[C@@H](CO)[C@@H](O)[C@@H]1O | 0.063 (≈ 0.0309 µM) | 0.125 (≈ 0.0614 µM) | 0.25 (≈ 0.123 µM) | 0.125 (≈ 0.0614 µM) | 0.125 (≈ 0.0614 µM) | 350000 | 0.125 (≈ 0.0614 µM) | – | – | – | – | –
CC(=O)N[C@@H]1[C@H](O[C@@H]2c3ccc(c(Cl)c3)Oc3cc4cc(c3O[C@@H]3O[C@@H](CO)[C@@H](O)[C@H](O)[C@@H]3NC(=O)CCCCCCC(C)C)Oc3ccc(cc3Cl)C[C@H]3NC(=O)[C@H](N)c5ccc(O)c(c5)Oc5cc(O)cc(c5)[C@H](NC3=O)C(=O)N[C@H]4C(=O)N[C@H]3C(=O)N[C@@H]2C(=O)N[C@H](C(=O)N2CCNCCNCCNCCNCCNCC2)c2cc(O)cc(O[C@H]4O[C@H](CO)[C@@H](O)[C@@H](O)[C@@H]4O)c2-c2cc3ccc2O)O[C@@H](CO)[C@@H](O)[C@@H]1O | 0.063 (≈ 0.0297 µM) | 8 (≈ 3.77 µM) | 0.25 (≈ 0.118 µM) | 0.125 (≈ 0.059 µM) | 0.063 (≈ 0.0297 µM) | 350000 | 0.125 (≈ 0.059 µM) | – | – | – | – | –
CC(=O)N[C@@H]1[C@H](O[C@@H]2c3ccc(c(Cl)c3)Oc3cc4cc(c3O[C@@H]3O[C@@H](CO)[C@@H](O)[C@H](O)[C@@H]3NC(=O)CCCCCCC(C)C)Oc3ccc(cc3Cl)C[C@H]3NC(=O)[C@H](N)c5ccc(O)c(c5)Oc5cc(O)cc(c5)[C@H](NC3=O)C(=O)N[C@H]4C(=O)N[C@H]3C(=O)N[C@@H]2C(=O)N[C@H](C(=O)N2CCCCN(CCCN(C)C)CCCC2)c2cc(O)cc(O[C@H]4O[C@H](CO)[C@@H](O)[C@@H](O)[C@@H]4O)c2-c2cc3ccc2O)O[C@@H](CO)[C@@H](O)[C@@H]1O | 0.063 (≈ 0.0302 µM) | 0.5 (≈ 0.239 µM) | 0.125 (≈ 0.0598 µM) | 0.063 (≈ 0.0302 µM) | 0.125 (≈ 0.0598 µM) | 350000 | 0.125 (≈ 0.0598 µM) | – | – | – | – | –
CN(C)CCCN1CCCCN(C(=O)[C@H]2NC(=O)[C@H]3NC(=O)[C@H](NC(=O)[C@@H]4NC(=O)[C@H]5NC(=O)[C@@H](Cc6ccc(c(Cl)c6)Oc6cc4cc(c6O)Oc4ccc(cc4Cl)[C@H]3O)NC(=O)[C@H](N)c3ccc(O)c(c3)Oc3cc(O)cc5c3)c3ccc(O)c(c3)-c3c(O)cc(O)cc32)CCCC1 | 0.063 (≈ 0.0447 µM) | – | 0.063 (≈ 0.0447 µM) | 0.063 (≈ 0.0447 µM) | 0.125 (≈ 0.0888 µM) | – | 0.125 (≈ 0.0888 µM) | – | – | 32 (≈ 22.7 µM) | 8 (≈ 5.68 µM) | 128 (≈ 90.9 µM)
CC(=O)N[C@@H]1[C@H](O[C@@H]2c3ccc(c(Cl)c3)Oc3cc4cc(c3O[C@@H]3O[C@@H](CO)[C@@H](O)[C@H](O)[C@@H]3NC(=O)CCCCCCC(C)C)Oc3ccc(cc3Cl)C[C@H]3NC(=O)[C@H](N)c5ccc(O)c(c5)Oc5cc(O)cc(c5)[C@H](NC3=O)C(=O)N[C@H]4C(=O)N[C@H]3C(=O)N[C@@H]2C(=O)N[C@H](C(=O)O)c2cc(O)cc(O[C@H]4O[C@H](CO)[C@@H](O)[C@@H](O)[C@@H]4O)c2-c2cc3ccc2O)O[C@@H](CO)[C@@H](O)[C@@H]1O | 0.063 (≈ 0.0335 µM) | 8 (≈ 4.26 µM) | 0.125 (≈ 0.0665 µM) | 0.125 (≈ 0.0665 µM) | 0.063 (≈ 0.0335 µM) | – | 0.125 (≈ 0.0665 µM) | > 170 | 0.12 | – | – | –
